From ChEMBL document CHEMBL1125357, “Gonadotropin-releasing hormone antagonists with N omega-triazolylornithine, -lysine, or -p-aminophenylalanine residues at positions 5 and 6” (J Med Chem, 1992)
In brackets after ≈: the same amount, converted by molar mass. Several values for one entry are separate records, joined by “and”; a condition that tells them apart may be missing. Identical values can stand only once. Starred links: 1 amine or outer side, 2 acyl side, 3 side chain; linkers in the order of their positions; H or OH if unused. Non-standard residues stand in square brackets, D forms with d. Residues, ends and D or L forms follow the SMILES beside them. *: point of attachment. Phe(4-NH(5-NH2triazol-3-yl)) = Nc1nc(Nc2ccc(C[C@H](N)C(=O)O)cc2)n[nH]1; dNva(5-oxo-5-(4-MeOPh)) = COc1ccc(C(=O)CC[C@@H](N)C(=O)O)cc1; X1 = Nc1nc(Nc2ccc(C[C@@H](N[*:1])C(=O)[*:2])cc2)n[nH]1; d(hArg(Et2)) = CCN=C(NCC)NCCCC[C@@H](N)C(=O)O; hArg(Et2) = CCN=C(NCC)NCCCC[C@H](N)C(=O)O; Triazol3yl(1,2,4-5-NH2) = Nc1nc(*)n[nH]1; dPhe(4-Cl) = N[C@H](Cc1ccc(Cl)cc1)C(=O)O; d2Nal = N[C@H](Cc1ccc2ccccc2c1)C(=O)O; Lys(iPr) = CC(C)NCCCC[C@H](N)C(=O)O; NMeY = CN[C@@H](Cc1ccc(O)cc1)C(=O)O; dCit = NC(=O)NCCC[C@@H](N)C(=O)O; d3Pal = N[C@H](Cc1cccnc1)C(=O)O; NMeL = CN[C@@H](CC(C)C)C(=O)O; Nicotinoyl = O=C(c1cccnc1)*; dOrn = NCCC[C@@H](N)C(=O)O; Orn = NCCC[C@H](N)C(=O)O

Experiments:
Rattus norvegicus [1] = organism: Rattus norvegicus; assay: Antiovulatory activity measured in rat; assay type: functional; set-up: unit: ug/rat
How it was run: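 Corbin–Beattie rat antiovulatory assay. Cycling female rats of 250-300 g were given a single sc injection of peptide at noon on proestrus. Vehicle was saline or 5% DMSO in saline (200 μL), or corn oil where flagged. Result is expressed as dose in μg/rat with the number of rats ovulating over the number treated.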

Homo sapiens = organism: Homo sapiens; assay: In vitro antagonistic potency relative to Ac-delta-3-Pro1-(D)Fpa2-(D)Trp3,6]GnRH; assay type: functional
How it was run: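 Cultured rat pituitary cells. Peptides were scored for inhibition of GnRH-mediated LH secretion, and potency is expressed relative to the standard antagonist [Ac-Δ3-Pro1,DFpa2,DTrp3,6]GnRH (= 1.0).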

Rattus norvegicus [2] = organism: Rattus norvegicus; assay: The compound was tested in vitro for the histamine release; assay type: functional; conditions: read-out: ED50 (the source's name)
[3] = Retention time of the compound; assay type: ADME
How it was run: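 Peptide (0.5 mg/mL, 10 μL) was loaded in TEAP pH 7.0/CH3CN (76/24), acidified with H3PO4 where insoluble. Elution used a 30-48% CH3CN gradient over 30 min at 1.5 mL/min. Retention time is reported in minutes.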

## CC(=O)N[C@H](Cc1ccc2ccccc2c1)C(=O)N[C@H](Cc1ccc(Cl)cc1)C(=O)N[C@H](Cc1cccnc1)C(=O)N[C@@H](CO)C(=O)N[C@@H](CCCCNc1n[nH]c(N)n1)C(=O)N[C@H](CCCCNc1n[nH]c(N)n1)C(=O)N[C@@H](CC(C)C)C(=O)N[C@@H](CCCCNC(C)C)C(=O)N1CCC[C@H]1C(=O)NCC(N)=O
Rattus norvegicus [1]
  AOA: 1 and 2.5
Homo sapiens
  Potency: 0.12
Rattus norvegicus [2]
  EC50: 66 mg/L (≈ 43.1 µM)

## CC(=O)N[C@H](Cc1ccc2ccccc2c1)C(=O)N[C@H](Cc1ccc(Cl)cc1)C(=O)N[C@H](Cc1cccnc1)C(=O)N[C@@H](CO)C(=O)N[C@@H](CCCN=C(N)N)C(=O)N[C@H](Cc1cccnc1)C(=O)N[C@@H](CC(C)C)C(=O)N[C@@H](CCCN=C(N)N)C(=O)N1CCC[C@H]1C(=O)N[C@H](C)C(N)=O
Rattus norvegicus [1]
  AOA: 0.5 and 1
Homo sapiens
  Potency: 0.91
Rattus norvegicus [2]
  EC50: 2.9 mg/L (≈ 2.05 µM)

## CC(=O)N[C@H](Cc1ccc2ccccc2c1)C(=O)N[C@H](Cc1ccc(Cl)cc1)C(=O)N[C@H](Cc1cccnc1)C(=O)N[C@@H](CO)C(=O)N[C@@H](Cc1ccc(O)cc1)C(=O)N[C@H](Cc1cccnc1)C(=O)N[C@@H](CC(C)C)C(=O)N[C@@H](CCCCNC(C)C)C(=O)N1CCC[C@H]1C(=O)N[C@H](C)C(N)=O [listing 1 of 2 here]
[3]
  RT: 16.3 min

## CC(=O)N[C@H](Cc1ccc2ccccc2c1)C(=O)N[C@H](Cc1ccc(Cl)cc1)C(=O)N[C@H](Cc1cccnc1)C(=O)N[C@@H](CO)C(=O)N[C@@H](Cc1ccc(O)cc1)C(=O)N[C@H](Cc1cccnc1)C(=O)N[C@@H](CC(C)C)C(=O)N[C@@H](CCCCNC(C)C)C(=O)N1CCC[C@H]1C(=O)N[C@H](C)C(N)=O [listing 2 of 2 here]
Rattus norvegicus [1]
  AOA: 1 and 2.5
Homo sapiens
  Potency: 1.3
Rattus norvegicus [2]
  EC50: 34 mg/L (≈ 23.7 µM)

## CC(=O)N[C@H](Cc1ccc2ccccc2c1)C(=O)N[C@H](Cc1ccc(Cl)cc1)C(=O)N[C@H](Cc1cccnc1)C(=O)N[C@@H](CO)C(=O)N[C@@H](CCCCNC(=O)c1cccnc1)C(=O)N[C@H](CCCCNC(=O)c1cccnc1)C(=O)N[C@@H](CC(C)C)C(=O)N[C@@H](CCCCNC(C)C)C(=O)N1CCC[C@H]1C(=O)N[C@H](C)C(N)=O (Ac-[d2Nal][dPhe(4-Cl)][d3Pal]SK(Nicotinoyl)[dK](Nicotinoyl)L[Lys(iPr)]P[dA]-NH2)
Rattus norvegicus [1]
  AOA: 1 and 1.5
Homo sapiens
  Potency: 0.66
Rattus norvegicus [2]
  EC50: > 300 mg/L

## CC(=O)N[C@H](Cc1ccc2ccccc2c1)C(=O)N[C@H](Cc1ccc(Cl)cc1)C(=O)N[C@H](Cc1cccnc1)C(=O)N[C@@H](CO)C(=O)N[C@@H](CCCCNc1n[nH]c(N)n1)C(=O)N[C@H](CCCCNc1n[nH]c(N)n1)C(=O)N[C@@H](CC(C)C)C(=O)N[C@@H](CCCCNC(C)C)C(=O)N1CCC[C@H]1C(=O)N[C@H](C)C(N)=O (Ac-[d2Nal][dPhe(4-Cl)][d3Pal]SK(Triazol3yl(1,2,4-5-NH2))[dK](Triazol3yl(1,2,4-5-NH2))L[Lys(iPr)]P[dA]-NH2)
Rattus norvegicus [1]
  AOA: 2
Homo sapiens
  Potency: 0.23
Rattus norvegicus [2]
  EC50: 139 mg/L (≈ 90 µM)

## COc1ccc(C(=O)CC[C@@H](NC(=O)[C@H](CCCN=C(N)N)NC(=O)[C@H](CO)NC(=O)[C@@H](Cc2cccnc2)NC(=O)[C@@H](Cc2ccc(Cl)cc2)NC(=O)[C@@H](Cc2ccc3ccccc3c2)NC(C)=O)C(=O)N[C@@H](CC(C)C)C(=O)N[C@@H](CCCN=C(N)N)C(=O)N2CCC[C@H]2C(=O)N[C@H](C)C(N)=O)cc1 (Ac-[d2Nal][dPhe(4-Cl)][d3Pal]SR[dNva(5-oxo-5-(4-MeOPh))]LRP[dA]-NH2)
Rattus norvegicus [1]
  AOA: 0.5 and 1.5
Homo sapiens
  Potency: 1
Rattus norvegicus [2]
  EC50: 1.8 mg/L (≈ 1.21 µM)

## CCN=C(NCC)NCCCC[C@H](NC(=O)[C@H](CC(C)C)NC(=O)[C@@H](CCCCNC(=NCC)NCC)NC(=O)[C@H](Cc1ccc(O)cc1)NC(=O)[C@H](CO)NC(=O)[C@@H](Cc1cccnc1)NC(=O)[C@@H](Cc1ccc(Cl)cc1)NC(=O)[C@@H](Cc1ccc2ccccc2c1)NC(C)=O)C(=O)N1CCC[C@H]1C(=O)N[C@H](C)C(N)=O (Ac-[d2Nal][dPhe(4-Cl)][d3Pal]SY[d(hArg(Et2))]L[hArg(Et2)]P[dA]-NH2)
Rattus norvegicus [1]
  AOA: 2.5
Homo sapiens
  Potency: 2.17
Rattus norvegicus [2]
  EC50: 11 mg/L (≈ 7 µM)

## CC(=O)N[C@H](Cc1ccc2ccccc2c1)C(=O)N[C@H](Cc1ccc(Cl)cc1)C(=O)N[C@H](Cc1cccnc1)C(=O)N[C@@H](CO)C(=O)N[C@@H](Cc1ccc(O)cc1)C(=O)N[C@H](CCCNC(N)=O)C(=O)N[C@@H](CC(C)C)C(=O)N[C@@H](CCCNC(=N)N)C(=O)N1CCC[C@H]1C(=O)N[C@H](C)C(N)=O (Ac-[d2Nal][dPhe(4-Cl)][d3Pal]SY[dCit]LRP[dA]-NH2)
[3]
  RT: 10.1 min

## CC(=O)N[C@H](Cc1ccc2ccccc2c1)C(=O)N[C@H](Cc1ccc(Cl)cc1)C(=O)N[C@H](Cc1cccnc1)C(=O)N[C@@H](CO)C(=O)N[C@@H](Cc1ccc(O)cc1)C(=O)N[C@H](CCCNC(N)=O)C(=O)N[C@@H](CC(C)C)C(=O)N[C@@H](CCCN=C(N)N)C(=O)N1CCC[C@H]1C(=O)N[C@H](C)C(N)=O (Ac-[d2Nal][dPhe(4-Cl)][d3Pal]SY[dCit]LRP[dA]-NH2)
Rattus norvegicus [1]
  AOA: 1 and 2
Homo sapiens
  Potency: 1.56
Rattus norvegicus [2]
  EC50: 2.1 mg/L (≈ 1.47 µM)

## CC(=O)N[C@H](Cc1ccc2ccccc2c1)C(=O)N[C@H](Cc1ccc(Cl)cc1)C(=O)N[C@H](Cc1cccnc1)C(=O)N[C@@H](CO)C(=O)N(C)[C@@H](Cc1ccc(O)cc1)C(=O)N[C@H](CCCCNC(=O)c1cccnc1)C(=O)N[C@@H](CC(C)C)C(=O)N[C@@H](CCCCNC(C)C)C(=O)N1CCC[C@H]1C(=O)N[C@H](C)C(N)=O (Ac-[d2Nal][dPhe(4-Cl)][d3Pal]S[NMeY][dK](Nicotinoyl)L[Lys(iPr)]P[dA]-NH2)
Homo sapiens
  Potency: 1.42
Rattus norvegicus [2]
  EC50: 22 mg/L (≈ 14.3 µM)

## CC(=O)N[C@H](Cc1ccc2ccccc2c1)C(=O)N[C@H](Cc1ccc(Cl)cc1)C(=O)N[C@H](Cc1cccnc1)C(=O)N[C@@H](CO)C(=O)N[C@@H](CCCNc1n[nH]c(N)n1)C(=O)N[C@H](CCCNc1n[nH]c(N)n1)C(=O)N[C@@H](CC(C)C)C(=O)N[C@@H](CCCCNC(C)C)C(=O)N1CCC[C@H]1C(=O)N[C@H](C)C(N)=O (Ac-[d2Nal][dPhe(4-Cl)][d3Pal]S[Orn](Triazol3yl(1,2,4-5-NH2))[dOrn](Triazol3yl(1,2,4-5-NH2))L[Lys(iPr)]P[dA]-NH2)
Rattus norvegicus [1]
  AOA: 2
Homo sapiens
  Potency: 0.2
Rattus norvegicus [2]
  EC50: 158 mg/L (≈ 104 µM)

## CC(=O)N[C@H](Cc1ccc2ccccc2c1)C(=O)N[C@H](Cc1ccc(Cl)cc1)C(=O)N[C@H](Cc1cccnc1)C(=O)N[C@@H](CO)C(=O)N[C@@H](Cc1ccc(Nc2n[nH]c(N)n2)cc1)C(=O)N[C@H](Cc1ccc(Nc2n[nH]c(N)n2)cc1)C(=O)N[C@@H](CC(C)C)C(=O)N[C@@H](CCCCNC(C)C)C(=O)N1CCC[C@H]1C(=O)NCC(N)=O (Ac-[d2Nal][dPhe(4-Cl)][d3Pal]S[Phe(4-NH(5-NH2triazol-3-yl))][X1]L[Lys(iPr)]PG-NH2) [listing 1 of 2 here]
[3]
  RT: 8.45 min

## CC(=O)N[C@H](Cc1ccc2ccccc2c1)C(=O)N[C@H](Cc1ccc(Cl)cc1)C(=O)N[C@H](Cc1cccnc1)C(=O)N[C@@H](CO)C(=O)N[C@@H](Cc1ccc(Nc2n[nH]c(N)n2)cc1)C(=O)N[C@H](Cc1ccc(Nc2n[nH]c(N)n2)cc1)C(=O)N[C@@H](CC(C)C)C(=O)N[C@@H](CCCCNC(C)C)C(=O)N1CCC[C@H]1C(=O)NCC(N)=O (Ac-[d2Nal][dPhe(4-Cl)][d3Pal]S[Phe(4-NH(5-NH2triazol-3-yl))][X1]L[Lys(iPr)]PG-NH2) [listing 2 of 2 here]
Rattus norvegicus [1]
  AOA: 1
Homo sapiens
  Potency: 1
Rattus norvegicus [2]
  EC50: 28 mg/L (≈ 17.5 µM)

## CC(=O)N[C@H](Cc1ccc2ccccc2c1)C(=O)N[C@H](Cc1ccc(Cl)cc1)C(=O)N[C@H](Cc1cccnc1)C(=O)N[C@@H](CO)C(=O)N[C@@H](Cc1ccc(Nc2n[nH]c(N)n2)cc1)C(=O)N[C@H](Cc1ccc(Nc2n[nH]c(N)n2)cc1)C(=O)N[C@@H](CC(C)C)C(=O)N[C@@H](CCCCNC(C)C)C(=O)N1CCC[C@H]1C(=O)N[C@H](C)C(N)=O (Ac-[d2Nal][dPhe(4-Cl)][d3Pal]S[Phe(4-NH(5-NH2triazol-3-yl))][X1]L[Lys(iPr)]P[dA]-NH2) [listing 1 of 2 here]
[3]
  RT: 9 min

## CC(=O)N[C@H](Cc1ccc2ccccc2c1)C(=O)N[C@H](Cc1ccc(Cl)cc1)C(=O)N[C@H](Cc1cccnc1)C(=O)N[C@@H](CO)C(=O)N[C@@H](Cc1ccc(Nc2n[nH]c(N)n2)cc1)C(=O)N[C@H](Cc1ccc(Nc2n[nH]c(N)n2)cc1)C(=O)N[C@@H](CC(C)C)C(=O)N[C@@H](CCCCNC(C)C)C(=O)N1CCC[C@H]1C(=O)N[C@H](C)C(N)=O (Ac-[d2Nal][dPhe(4-Cl)][d3Pal]S[Phe(4-NH(5-NH2triazol-3-yl))][X1]L[Lys(iPr)]P[dA]-NH2) [listing 2 of 2 here]
Rattus norvegicus [1]
  AOA: 0.5 and 1
Homo sapiens
  Potency: 1.3
Rattus norvegicus [2]
  EC50: 224 mg/L (≈ 139 µM)

## CC(=O)N[C@H](Cc1ccc2ccccc2c1)C(=O)N[C@H](Cc1ccc(Cl)cc1)C(=O)N[C@H](Cc1cccnc1)C(=O)N[C@@H](CO)C(=O)N[C@@H](Cc1ccc(Nc2n[nH]c(N)n2)cc1)C(=O)N[C@H](Cc1ccc(Nc2n[nH]c(N)n2)cc1)C(=O)N(C)[C@@H](CC(C)C)C(=O)N[C@@H](CCCCNC(C)C)C(=O)N1CCC[C@H]1C(=O)N[C@H](C)C(N)=O (Ac-[d2Nal][dPhe(4-Cl)][d3Pal]S[Phe(4-NH(5-NH2triazol-3-yl))][X1][NMeL][Lys(iPr)]P[dA]-NH2)
Rattus norvegicus [1]
  AOA: 0.5 and 1
Homo sapiens
  Potency: 1.6
Rattus norvegicus [2]
  EC50: 34 mg/L (≈ 20.9 µM)
